≈ marks a conversion by molar mass, not a printed value. Calls of active or inactive are those of the source. No cut-off for these calls is given here.
Legend:
[1] = test system: Salmonella typhimurium; assay: Antibacterial activity against Salmonella Typhimurium isolate 11; type: functional, Salmonella enterica subsp. enterica serovar Typhimurium
Outline: (§1)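 MIC by broth and agar dilution. Broth: 0.1 ml suspension (2 × 10^6 cfu/ml) in Mueller-Hinton broth with test drug at 1–1000 µg/ml, 37 °C overnight. Agar: serial drug dilutions in Mueller-Hinton agar, spot-inoculated with 2 × 10^6 cfu/spot, 37 °C for 24 h. MIC was the lowest concentration with no visible growth. Antibiotic controls were included.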

[2] = test system: Pseudomonas aeruginosa; assay: Antibacterial activity against Pseudomonas aeruginosa ATCC 27853; type: functional; outline: as §1
[3] = test system: Enterococcus faecalis; assay: Antibacterial activity against Streptococcus faecalis isolate 29212; type: functional; outline: as §1
[4] = test system: Vibrio cholerae; assay: Antibacterial activity against Vibrio cholerae isolate 7201; type: functional
[5] = test system: Bacillus subtilis; assay: Antibacterial activity against Bacillus subtilis UC564; type: functional; outline: as §1
[6] = test system: Micrococcus luteus; assay: Antibacterial activity against Micrococcus luteus AGD1; type: functional; outline: as §1
[7] = test system: Shigella dysenteriae; assay: Antibacterial activity against Shigella dysenteriae isolate 3; type: functional
[8] = test system: Staphylococcus aureus; assay: Antibacterial activity against Staphylococcus aureus ATCC 25923; type: functional; outline: as §1
[9] = test system: Salmonella typhi; assay: Antibacterial activity against Salmonella typhi DIRW; type: functional, Salmonella enterica subsp. enterica serovar Typhi
[10] = test system: Vibrio parahaemolyticus; assay: Antibacterial activity against Vibrio parahaemolyticus isolate 72016; type: functional; outline: as §1
[11] = test system: Escherichia coli; assay: Antibacterial activity against Escherichia coli ATCC 25938; type: functional; outline: as §1
[12] = test system: Klebsiella pneumoniae; assay: Antibacterial activity against Klebsiella pneumoniae isolate J/1/4; type: functional; outline: as §1
[13] = test system: Shigella flexneri; assay: Antibacterial activity against Shigella flexneri DN13; type: functional; outline: as §1
[14] = test system: Salmonella typhimurium; assay: Antibacterial activity against Salmonella Typhimurium isolate 11 at 1 to 1000 ug/ml after overnight incubation by disc diffusion method; type: functional, organism-based; conditions: Salmonella enterica subsp. enterica serovar Typhimurium
Outline: (§2)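 Disc diffusion on Mueller-Hinton agar. Plates seeded with 0.1 ml bacterial suspension (2 × 10^6 cfu/ml). Sterile 6 mm paper discs were impregnated with compound solutions at 1–1000 µg/ml and incubated at 37 °C overnight. Read-out was the diameter of the clear inhibition zone. Stocks were 1 mg/ml in 4% Tween 80 or 4% propylene glycol.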

[15] = test system: Bacillus subtilis; assay: Antibacterial activity against Bacillus subtilis UC564 at 1 to 1000 ug/ml after overnight incubation by disc diffusion method; type: functional; outline: as §2
[16] = test system: Klebsiella pneumoniae; assay: Antibacterial activity against Klebsiella pneumoniae isolate J/1/4 at 1 to 1000 ug/ml after overnight incubation by disc diffusion method; type: functional; outline: as §2
[17] = test system: Micrococcus luteus; assay: Antibacterial activity against Micrococcus luteus AGD1 at 1 to 1000 ug/ml after overnight incubation by disc diffusion method; type: functional; outline: as §2
[18] = test system: Shigella dysenteriae; assay: Antibacterial activity against Shigella dysenteriae isolate 3 at 1 to 1000 ug/ml after overnight incubation by disc diffusion method; type: functional
[19] = test system: Staphylococcus aureus; assay: Antibacterial activity against Staphylococcus aureus ATCC 25923 at 1 to 1000 ug/ml after overnight incubation by disc diffusion method; type: functional; outline: as §2
[20] = test system: Vibrio cholerae; assay: Antibacterial activity against Vibrio cholerae isolate 7201 at 1 to 1000 ug/ml after overnight incubation by disc diffusion method; type: functional
[21] = test system: Shigella flexneri; assay: Antibacterial activity against Shigella flexneri DN13 at 1 to 1000 ug/ml after overnight incubation by disc diffusion method; type: functional; outline: as §2
[22] = test system: Enterococcus faecalis; assay: Antibacterial activity against Enterococcus faecalis isolate 29212 at 1 to 1000 ug/ml after overnight incubation by disc diffusion method; type: functional; outline: as §2
[23] = test system: Pseudomonas aeruginosa; assay: Antibacterial activity against Pseudomonas aeruginosa ATCC 27853 at 1 to 1000 ug/ml after overnight incubation by disc diffusion method; type: functional; outline: as §2
[24] = test system: Vibrio cholerae; assay: Antibacterial activity against Vibrio cholerae isolate 720 at 1 to 1000 ug/ml after overnight incubation by disc diffusion method; type: functional
[25] = test system: Vibrio parahaemolyticus; assay: Antibacterial activity against Vibrio parahaemolyticus isolate 72016 at 1 to 1000 ug/ml after overnight incubation by disc diffusion method; type: functional; outline: as §2
[26] = test system: Escherichia coli; assay: Antibacterial activity against Escherichia coli ATCC 25938 at 1 to 1000 ug/ml after overnight incubation by disc diffusion method; type: functional; outline: as §2
[27] = test system: Salmonella typhi; assay: Antibacterial activity against Salmonella typhi DIRW at 1 to 1000 ug/ml after overnight incubation by disc diffusion method; type: functional; conditions: Salmonella enterica subsp. enterica serovar Typhi

Row | Molecule | MIC ([1]; Salmonella enterica) [µg/mL] | MIC [2] [µg/mL] | MIC [3] [µg/mL] | MIC [4] [µg/mL] | MIC [5] [µg/mL] | MIC [6] [µg/mL] | MIC [7] [µg/mL] | MIC [8] [µg/mL] | MIC ([9]; Salmonella enterica) [µg/mL] | MIC [10] [µg/mL] | MIC [11] [µg/mL] | MIC [12] [µg/mL] | MIC [13] [µg/mL] | further results
1 | COC(=O)c1cc(C(=O)c2ccccc2)n2ccc3ccccc3c12 | 500 (≈ 1520 µM) | 128 (≈ 389 µM) | 256 (≈ 777 µM) | 256 (≈ 777 µM) | 256 (≈ 777 µM) | > 500 | 256 (≈ 777 µM) | 128 (≈ 389 µM) | 256 (≈ 777 µM) | 256 (≈ 777 µM) | 500 (≈ 1520 µM) | 256 (≈ 777 µM) | 128 (≈ 389 µM) | 
2 | CCOC(=O)c1cc2ccccn2c1C(=O)c1ccccc1 | > 500 | > 500 | > 500 | > 500 | > 500 | > 500 | > 500 | > 500 | > 500 | > 500 | > 500 | > 500 | > 500 | 
3 | COC(=O)c1c(C(=O)OC)c2c3ccccc3ccn2c1C(=O)c1ccccc1 | 256 (≈ 661 µM) | 500 (≈ 1290 µM) | > 500 | 500 (≈ 1290 µM) | > 500 | > 500 | > 500 | 256 (≈ 661 µM) | > 500 | 256 (≈ 661 µM) | 256 (≈ 661 µM) | 500 (≈ 1290 µM) | > 500 | 
4 | CCOC(=O)c1c(C(=O)OCC)c2ccccn2c1C(=O)c1ccccc1 | > 500 | > 500 | > 500 | > 500 | > 500 | > 500 | > 500 | > 500 | > 500 | > 500 | > 500 | > 500 | > 500 | 
5 | COC(=O)c1cc2ccc3ccccc3n2c1C(=O)c1ccccc1 | > 500 | > 500 | > 500 | > 500 | > 500 | > 500 | > 500 | > 500 | > 500 | > 500 | > 500 | > 500 | > 500 | 
6 | COC(=O)c1cc2ccccn2c1C(=O)c1ccccc1 | > 500 | > 500 | > 500 | > 500 | > 500 | > 500 | > 500 | > 500 | > 500 | > 500 | > 500 | > 500 | > 500 | 
7 | CC1(C)S[C@@H]2[C@H](NC(=O)[C@H](N)c3ccc(O)cc3)C(=O)N2[C@H]1C(=O)O [AMOXICILLIN] | > 1000 | 256 (≈ 701 µM) | 0.25 (≈ 0.684 µM) | 256 (≈ 701 µM) | 0.5 (≈ 1.37 µM) | 0.5 (≈ 1.37 µM) | 64 (≈ 175 µM) | 0.5 (≈ 1.37 µM) | 128 (≈ 350 µM) | 256 (≈ 701 µM) | 0.5 (≈ 1.37 µM) | 128 (≈ 350 µM) | 128 (≈ 350 µM) | 
8 | GENTAMICIN |  | 2 | 0.5 | 0.5 | 4 | 8 | 1 | 1 |  | 1 | 0.25 | 2 | 1 | MIC ([1]; Salmonella enterica subsp. enterica serovar Typhimurium): 1 µg/mL; MIC ([9]; Salmonella enterica subsp. enterica serovar Typhi): 1 µg/mL
9 | CCOC(=O)c1cc2ccc3ccccc3n2c1C(=O)c1ccccc1 | > 500 | > 500 | > 500 | > 500 | > 500 | > 500 | > 500 | > 500 | > 500 | > 500 | > 500 | > 500 | > 500 | 
10 | CCOC(=O)c1cc(C(=O)c2ccccc2)n2ccc3ccccc3c12 | 256 (≈ 746 µM) | 64 (≈ 186 µM) | 256 (≈ 746 µM) | 32 (≈ 93.2 µM) | 64 (≈ 186 µM) | 500 (≈ 1460 µM) | 128 (≈ 373 µM) | 256 (≈ 746 µM) | > 500 | 256 (≈ 746 µM) | 64 (≈ 186 µM) | 256 (≈ 746 µM) | 256 (≈ 746 µM) | diameter of the inhibition zone (DIZ) [14]: inactive; diameter of the inhibition zone (DIZ) [15]: 11.4 mm; diameter of the inhibition zone (DIZ) [16]: 8.5 mm; diameter of the inhibition zone (DIZ) [17]: 8.1 mm; diameter of the inhibition zone (DIZ) [18]: 9.7 mm; diameter of the inhibition zone (DIZ) [19]: 8.3 mm; diameter of the inhibition zone (DIZ) [20]: 10.2 mm; diameter of the inhibition zone (DIZ) [21]: 7.1 mm; diameter of the inhibition zone (DIZ) [22]: 7 mm; diameter of the inhibition zone (DIZ) [23]: 11 mm; diameter of the inhibition zone (DIZ) [24]: 10.2 mm; diameter of the inhibition zone (DIZ) [25]: 8 mm; diameter of the inhibition zone (DIZ) [26]: 11.2 mm; diameter of the inhibition zone (DIZ) [27]: inactive
11 | CCOC(=O)c1c(C(=O)OCC)c2c3ccccc3ccn2c1C(=O)c1ccccc1 | > 500 | 500 (≈ 1200 µM) | > 500 | 500 (≈ 1200 µM) | 256 (≈ 616 µM) | > 500 | > 500 | 500 (≈ 1200 µM) | 128 (≈ 308 µM) | 128 (≈ 308 µM) | 128 (≈ 308 µM) | 128 (≈ 308 µM) | 256 (≈ 616 µM) | 
12 | COC(=O)c1c(C(=O)OC)c2ccccn2c1C(=O)c1ccccc1 | > 500 | 500 (≈ 1480 µM) | > 500 | > 500 | > 500 | > 500 | > 500 | > 500 | > 500 | > 500 | > 500 | > 500 | > 500 | 
